From ChEMBL document CHEMBL3243979, “Syntheses of N-substituted 2(3,4)-pyridylcarboxylic acid hydrazides with analgesic and antiinflammatory activity” (1979)

Legend:
Format in all cases: functional
Rattus norvegicus [1] = test: Antiinflammatory activity in Sprague-Dawley rat assessed as inhibition of carrageenan-induced paw edema at 128 mg/kg, sc administered post-challenge measured at 5 hrs post compound treatment relative to vehicle-treated control; conditions: route subcutaneous
Mus musculus [2] = test: Analgesic activity in Swiss albino mouse assessed as inhibition of phenyl-p-benzoquinone-induced writhing at 128 mg/kg, sc administered 30 mins prior challenge relative to vehicle-treated control; conditions: route subcutaneous
Outline: (§1)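 Male Swiss albino mice, 18–22 g, five per group. Compound suspended in physiological saline with Tween 80 and given sc. At 30 min, 0.03% phenyl-p-benzoquinone given ip at 0.1 mL/10 g body weight. Total writhes per animal counted against a vehicle-treated control group. % change = (treated writhes/control writhes) × 100 − 100.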

Rattus norvegicus [3] = test: Antiinflammatory activity in Sprague-Dawley rat assessed as inhibition of carrageenan-induced paw edema at 128 mg/kg, sc administered post-challenge measured at 3 hrs post compound treatment relative to vehicle-treated control; conditions: route subcutaneous
Rattus norvegicus [4] = test: Antiinflammatory activity in Sprague-Dawley rat assessed as inhibition of carrageenan-induced paw edema at 64 mg/kg, […] measured at 3 hrs post compound treatment relative to vehicle-treated control; conditions: sc, route subcutaneous
Rattus norvegicus [5] = test: Antiinflammatory activity in Sprague-Dawley rat assessed as inhibition of carrageenan-induced paw edema at 64 mg/kg, sc administered post-challenge measured at 5 hrs post compound treatment relative to vehicle-treated control; conditions: route subcutaneous
Mus musculus [6] = test: Analgesic activity in Swiss albino mouse assessed as inhibition of phenyl-p-benzoquinone-induced writhing at 11.8 mg/kg, sc administered 30 mins prior challenge relative to vehicle-treated control; conditions: route subcutaneous; outline: as §1
Rattus norvegicus [7] = test: Antiinflammatory activity in Sprague-Dawley rat assessed as inhibition of carrageenan-induced paw edema at 120 mg/kg, […] measured at 3 hrs post compound treatment relative to vehicle-treated control; conditions: sc, route subcutaneous
Rattus norvegicus [8] = test: Antiinflammatory activity in Sprague-Dawley rat assessed as inhibition of carrageenan-induced paw edema at 120 mg/kg, sc administered post-challenge measured at 5 hrs post compound treatment relative to vehicle-treated control; conditions: route subcutaneous
Rattus norvegicus [9] = test: Antiinflammatory activity in Sprague-Dawley rat assessed as inhibition of carrageenan-induced paw edema at 100 mg/kg, […] measured at 3 hrs post compound treatment relative to vehicle-treated control; conditions: sc, route subcutaneous
Mus musculus [10] = test: Analgesic activity in Swiss albino mouse assessed as inhibition of phenyl-p-benzoquinone-induced writhing at 120 mg/kg, sc administered 30 mins prior challenge relative to vehicle-treated control; conditions: route subcutaneous; outline: as §1
Rattus norvegicus [11] = test: Antiinflammatory activity in Sprague-Dawley rat assessed as inhibition of carrageenan-induced paw edema at 100 mg/kg, sc administered post-challenge measured at 5 hrs post compound treatment relative to vehicle-treated control; conditions: route subcutaneous
Mus musculus [12] = test: Analgesic activity in Swiss albino mouse assessed as inhibition of phenyl-p-benzoquinone-induced writhing at 50 mg/kg, sc administered 30 mins prior challenge relative to vehicle-treated control; conditions: route subcutaneous; outline: as §1
Rattus norvegicus [13] = test: Antiinflammatory activity in Sprague-Dawley rat assessed as inhibition of carrageenan-induced paw edema at 12 mg/kg, sc administered post-challenge measured at 5 hrs post compound treatment relative to vehicle-treated control; conditions: route subcutaneous
Rattus norvegicus [14] = test: Antiinflammatory activity in Sprague-Dawley rat assessed as inhibition of carrageenan-induced paw edema at 12 mg/kg, sc administered post-challenge measured at 3 hrs post compound treatment relative to vehicle-treated control; conditions: route subcutaneous
Mus musculus [15] = test: Analgesic activity in Swiss albino mouse assessed as inhibition of phenyl-p-benzoquinone-induced writhing at 56 mg/kg, sc administered 30 mins prior challenge relative to vehicle-treated control; conditions: route subcutaneous; outline: as §1

For `O=C(NNC(=O)c1ccncc1)c1ccccc1`, which inhibition in vivo at 128 mg/kg (Rattus norvegicus [1]) is on record?
The inhibition in vivo at 128 mg/kg was 0%.

What about the inhibition in vivo at 128 mg/kg (Mus musculus [2]) of the same compound?
Its inhibition in vivo at 128 mg/kg is 38.3%.

What about the inhibition in vivo at 128 mg/kg (Rattus norvegicus [3]) of the same compound?
Its inhibition in vivo at 128 mg/kg is 17%.

With `O=C(NN1CCOCC1)c1cccnc1` as the compound, how does the inhibition in vivo at 128 mg/kg (Rattus norvegicus [1]) read?
The inhibition in vivo at 128 mg/kg was 17%.

And the inhibition in vivo at 128 mg/kg (Mus musculus [2])?
Its inhibition in vivo at 128 mg/kg is 6.7%.

What about the inhibition in vivo at 128 mg/kg (Rattus norvegicus [3]) of the same compound?
Its inhibition in vivo at 128 mg/kg is 50%.

`CN(C)NC(=O)c1cccnc1` was tested. Which inhibition in vivo at 64 mg/kg (Rattus norvegicus [4]) did it give?
Its inhibition in vivo at 64 mg/kg is 0%.

What about the inhibition in vivo at 128 mg/kg (Mus musculus [2]) of the same compound?
The inhibition in vivo at 128 mg/kg was 45%.

And the inhibition in vivo at 64 mg/kg (Rattus norvegicus [5])?
Its inhibition in vivo at 64 mg/kg is 0%.

With `O=C(NN1CCc2ccccc2C1)c1ccncc1` as the compound, how does the inhibition in vivo at 128 mg/kg (Rattus norvegicus [1]) read?
Its inhibition in vivo at 128 mg/kg is 17%.

What about the inhibition in vivo at 128 mg/kg (Mus musculus [2]) of the same compound?
Its inhibition in vivo at 128 mg/kg is 79%.

And the inhibition in vivo at 128 mg/kg (Rattus norvegicus [3])?
The inhibition in vivo at 128 mg/kg was 17%.

With `CC(=O)N(NC(=O)c1ccncc1)C(C)=O` as the compound, how does the inhibition in vivo at 128 mg/kg (Rattus norvegicus [1]) read?
Its inhibition in vivo at 128 mg/kg is 17%.

And the inhibition in vivo at 128 mg/kg (Mus musculus [2])?
The inhibition in vivo at 128 mg/kg was 32%.

And the inhibition in vivo at 128 mg/kg (Rattus norvegicus [3])?
The inhibition in vivo at 128 mg/kg was 50%.

For `O=C(NNc1ccccn1)c1ccccn1`, which inhibition in vivo at 11.8 mg/kg (Mus musculus [6]) is on record?
The inhibition in vivo at 11.8 mg/kg was 50%.

What about the inhibition in vivo at 120 mg/kg (Rattus norvegicus [7]) of the same compound?
Its inhibition in vivo at 120 mg/kg is 100%.

What about the inhibition in vivo at 120 mg/kg (Rattus norvegicus [8]) of the same compound?
The inhibition in vivo at 120 mg/kg was 100%.

For `O=C(NNc1ccccn1)c1ccncc1`, which inhibition in vivo at 100 mg/kg (Rattus norvegicus [9]) is on record?
The inhibition in vivo at 100 mg/kg was 83%.

What about the inhibition in vivo at 120 mg/kg (Mus musculus [10]) of the same compound?
Its inhibition in vivo at 120 mg/kg is 0%.

And the inhibition in vivo at 100 mg/kg (Rattus norvegicus [11])?
The inhibition in vivo at 100 mg/kg was 100%.

For `O=C(NN(C(=O)c1ccncc1)c1ccccc1)c1ccncc1`, which inhibition in vivo at 100 mg/kg (Rattus norvegicus [9]) is on record?
Its inhibition in vivo at 100 mg/kg is 34%.

What about the inhibition in vivo at 120 mg/kg (Mus musculus [10]) of the same compound?
The inhibition in vivo at 120 mg/kg was 84%.

What about the inhibition in vivo at 100 mg/kg (Rattus norvegicus [11]) of the same compound?
The inhibition in vivo at 100 mg/kg was 34%.

How did the inhibition in vivo at 50 mg/kg (Mus musculus [12]) turn out when `CC(=O)Oc1ccccc1C(=O)O` [ASPIRIN] was run?
Its inhibition in vivo at 50 mg/kg is 50%.

With `COc1ccc2c(c1)c(CC(=O)O)c(C)n2C(=O)c1ccc(Cl)cc1` [INDOMETHACIN] as the compound, how does the inhibition in vivo at 12 mg/kg (Rattus norvegicus [13]) read?
Its inhibition in vivo at 12 mg/kg is 83%.

And the inhibition in vivo at 12 mg/kg (Rattus norvegicus [14])?
The inhibition in vivo at 12 mg/kg was 17%.

`CCC(=O)O[C@](Cc1ccccc1)(c1ccccc1)[C@H](C)CN(C)C` [PROPOXYPHENE] was tested. Which inhibition in vivo at 56 mg/kg (Mus musculus [15]) did it give?
Its inhibition in vivo at 56 mg/kg is 50%.
